These results are taken from PMC3954597 (Biochemistry, 2014).

One experiment concerns the target T1, PTP1B (Homo sapiens, UniProt P18031).
T1 sequence (P18031 1-321): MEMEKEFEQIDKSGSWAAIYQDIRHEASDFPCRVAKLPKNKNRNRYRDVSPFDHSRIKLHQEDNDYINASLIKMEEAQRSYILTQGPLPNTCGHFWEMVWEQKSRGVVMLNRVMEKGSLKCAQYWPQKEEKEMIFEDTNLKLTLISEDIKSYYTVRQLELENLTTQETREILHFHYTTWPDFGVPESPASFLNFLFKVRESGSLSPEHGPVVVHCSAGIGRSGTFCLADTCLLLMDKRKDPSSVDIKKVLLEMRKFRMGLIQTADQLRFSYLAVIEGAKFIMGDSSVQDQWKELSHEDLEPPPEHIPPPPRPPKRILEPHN
Description: PTP assay, wild-type PTP1B. The class given is biochemical. The conditions noted are these: for kcat/KM x 10^7: WT PTP1B aa 1–321, pH 7.4; for kcat/KM x10^6: WT catalytic domain aa 1–321, 100 mM HEPES pH 7.4, monitored at 282 nm. In a few lines: (§1)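 E. coli-expressed catalytic domains were used: wild-type, R24M or R47E PTP1B (aa 1–321), and SHP-1 (aa 205–595). Reactions started with PTP (0.5–20000 nM final) and dephosphorylation was monitored continuously at 282 nm. kcat, KM and kcat/KM came from initial-rate fits (Michaelis–Menten, or V = kcat[E][S]/KM when KM >> [S]) or from fits of progress curves.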

In the next experiment the target is T2, R47E PTP1B (Homo sapiens, UniProt P18031, R47E).
T2 sequence (P18031 1-321 R47E): T1 sequence (P18031 1-321) with R47E
The experiment can be described thus: PTP assay, R47E PTP1B. The note with it: for Km / kcat / kcat/KM x 10^7: R47E PTP1B aa 1–321, pH 7.4; for WT/R47E: ratio of kcat/KM, WT over R47E PTP1B (fold decrease by the mutation). It is filed as biochemical. Summed up:
as §1

For the next experiment, the target named is T3, R24M PTP1B (Homo sapiens, UniProt P18031, R24M).
T3 sequence (P18031 1-321 R24M): T1 sequence (P18031 1-321) with R24M
The experiment can be described thus: PTP assay, R24M PTP1B. The class given is biochemical. The note with it: for Km / kcat / kcat/KM x 10^7: R24M PTP1B aa 1–321, pH 7.4; for WT/R24M: ratio of kcat/KM, WT over R24M PTP1B (fold reduction by the mutation). In a few lines: as §1

The next experiment addresses T4, PTP-PEST (Homo sapiens, UniProt Q05209).
T4 sequence (Q05209 5-300): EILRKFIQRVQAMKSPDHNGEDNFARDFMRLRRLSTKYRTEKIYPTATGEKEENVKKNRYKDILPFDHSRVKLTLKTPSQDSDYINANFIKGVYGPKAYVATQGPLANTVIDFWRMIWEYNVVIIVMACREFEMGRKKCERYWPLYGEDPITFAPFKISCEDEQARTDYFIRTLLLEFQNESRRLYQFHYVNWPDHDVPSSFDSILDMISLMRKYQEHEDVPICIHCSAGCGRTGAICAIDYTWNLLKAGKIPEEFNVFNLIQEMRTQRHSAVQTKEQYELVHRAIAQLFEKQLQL
The experiment can be described thus: PTP assay with pY peptide substrates, PTP-PEST. It is filed as biochemical. The conditions noted are these: catalytic domain; pH 7.4.

The next experiment concerns the target SHP-1 (Homo sapiens, UniProt P29350). The note with it: catalytic domain; cited from earlier work.
The target of another experiment is T5, SHP-2 (Homo sapiens, UniProt Q06124).
T5 sequence (Q06124 199-593): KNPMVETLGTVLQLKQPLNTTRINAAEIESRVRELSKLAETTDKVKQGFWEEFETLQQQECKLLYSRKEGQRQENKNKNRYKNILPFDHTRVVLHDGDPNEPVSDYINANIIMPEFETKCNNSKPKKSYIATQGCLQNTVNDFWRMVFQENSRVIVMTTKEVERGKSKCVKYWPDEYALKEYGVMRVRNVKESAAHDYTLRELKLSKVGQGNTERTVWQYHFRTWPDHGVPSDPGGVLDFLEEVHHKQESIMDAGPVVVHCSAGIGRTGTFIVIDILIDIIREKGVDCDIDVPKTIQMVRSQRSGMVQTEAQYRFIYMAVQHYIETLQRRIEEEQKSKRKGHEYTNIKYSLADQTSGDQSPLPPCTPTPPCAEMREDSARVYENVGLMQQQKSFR
The conditions noted are these: catalytic domain; cited from earlier work.

Substitutions are numbered along the chain they refer to.

Chain of SHP-1 (P29350 205-595): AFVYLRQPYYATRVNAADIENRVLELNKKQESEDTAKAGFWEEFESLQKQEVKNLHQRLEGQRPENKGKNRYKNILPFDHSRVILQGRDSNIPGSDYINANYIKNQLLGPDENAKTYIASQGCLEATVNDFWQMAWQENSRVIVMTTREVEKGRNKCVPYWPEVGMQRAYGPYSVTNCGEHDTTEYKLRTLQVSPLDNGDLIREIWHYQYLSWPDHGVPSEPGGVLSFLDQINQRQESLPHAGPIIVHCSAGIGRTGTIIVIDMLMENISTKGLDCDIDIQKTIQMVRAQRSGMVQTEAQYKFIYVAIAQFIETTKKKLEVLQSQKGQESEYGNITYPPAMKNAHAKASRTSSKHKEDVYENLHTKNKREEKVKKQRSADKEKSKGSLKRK

Turning to AApYAAADD, the “kcat/KM x 10^7” value at PTP1B was 0.97 x 10^7 M^−1 s^−1. Also, on R47E PTP1B, the Km came to 10 ± 1 µM, the kcat stood at 35 ± 1 s⁻¹, the “kcat/KM x 10^7” value was 0.35 x 10^7 M^−1 s^−1 and the WT/R47E worked out at 2.8. Also, on R24M PTP1B, the Km was determined as 8.7 ± 0.4 µM, the kcat is 37 ± 1 s⁻¹, the “kcat/KM x 10^7” value is reported as 0.43 x 10^7 M^−1 s^−1 and the WT/R24M is 2.3.
Turning to AApYAADDA, at PTP1B, the “kcat/KM x 10^7” value is recorded as 1.1 x 10^7 M^−1 s^−1. Further, at R47E PTP1B, the Km worked out at 11 ± 2 µM, the kcat is 36 ± 2 s⁻¹, the “kcat/KM x 10^7” value was 0.32 x 10^7 M^−1 s^−1 and the WT/R47E is recorded as 3.4. For the same substance, at R24M PTP1B, the Km worked out at 6.9 ± 0.1 µM, the kcat was found to be 38 ± 1 s⁻¹, the “kcat/KM x 10^7” value was 0.55 x 10^7 M^−1 s^−1 and the WT/R24M came out at 2.0.
Regarding AApYADDAA, the “kcat/KM x 10^7” value on PTP1B is recorded as 1.4 x 10^7 M^−1 s^−1. Also, at R47E PTP1B, the Km came out at 12 ± 1 µM, the kcat stood at 34 ± 1 s⁻¹, the “kcat/KM x 10^7” value is 0.29 x 10^7 M^−1 s^−1 and the WT/R47E was 4.8. Moreover, on R24M PTP1B, the Km stood at 6.4 ± 0.2 µM, the kcat turned out to be 38 ± 1 s⁻¹, the “kcat/KM x 10^7” value was 0.59 x 10^7 M^−1 s^−1 and the WT/R24M turned out to be 2.4.
Regarding AApYDDAAA, the “kcat/KM x 10^7” value on PTP1B was 0.43 x 10^7 M^−1 s^−1. At R47E PTP1B, the Km stood at 34 ± 2 µM, the kcat is 33 ± 2 s⁻¹, the “kcat/KM x 10^7” value was 0.097 x 10^7 M^−1 s^−1 and the WT/R47E is given as 4.4. At R24M PTP1B, the “kcat/KM x 10^7” value was 0.027 x 10^7 M^−1 s^−1 and the WT/R24M was determined as 16.
Consider AApYDDIDE, for which, at PTP1B, the “kcat/KM x 10^7” value is reported as 1.1 x 10^7 M^−1 s^−1 and the “kcat/KM x10^6” value is given as 11 x10^6 M^−1 s^−1. Moreover, on R47E PTP1B, the Michaelis constant (Km) is 56 ± 2 µM, the kcat turned out to be 43 ± 1 s⁻¹, the “kcat/KM x 10^7” value is reported as 0.076 x 10^7 M^−1 s^−1 and the WT/R47E was determined as 14. Also, on R24M PTP1B, the Km was found to be 37 ± 1 µM, the kcat is 42 ± 1 s⁻¹, the “kcat/KM x 10^7” value is given as 0.11 x 10^7 M^−1 s^−1 and the WT/R24M worked out at 10.
For the substance AApYIRKRA, the “kcat/KM x 10^7” value at PTP1B was 0.042 x 10^7 M^−1 s^−1. At R47E PTP1B, the Km was found to be 89 ± 3 µM, the kcat came to 34 ± 2 s⁻¹, the “kcat/KM x 10^7” value is given as 0.038 x 10^7 M^−1 s^−1 and the WT/R47E turned out to be 1.1. On R24M PTP1B, the Km was determined as 52 ± 3 µM, the kcat turned out to be 34 ± 1 s⁻¹, the “kcat/KM x 10^7” value is given as 0.065 x 10^7 M^−1 s^−1 and the WT/R24M was found to be 0.62. For the same substance, the “increased PTP1B activity by R24M mutation” value on R24M PTP1B (R24M relative to WT) came out at 1.6 fold.
Regarding AApYWAYDD, on PTP1B, the “kcat/KM x10^6” value is recorded as 15 x10^6 M^−1 s^−1.
Turning to ARKRIpYAA, the “kcat/KM x 10^7” value at PTP1B was 0.025 x 10^7 M^−1 s^−1. On R47E PTP1B, the Km was 31 ± 4 µM, the kcat stood at 37 ± 2 s⁻¹, the “kcat/KM x 10^7” value is 0.12 x 10^7 M^−1 s^−1 and the WT/R47E is 0.21. Further, the “increased PTP1B activity by R47E mutation” value on R47E PTP1B (R47E relative to WT) is 5 fold.
As to Ac-AApYDLDEY-NH2, the specificity constant (kcat/KM) at PTP-PEST was found to be 1.3e+08 M⁻¹ s⁻¹. Further, at PTP1B, the “kcat/KM x10^6” value was 18 x10^6 M^−1 s^−1.
Regarding Ac-ASSDEpYAA-NH2, the kcat/KM on PTP-PEST came to 7.2e+06 M⁻¹ s⁻¹. Besides, on PTP1B, the “kcat/KM x 10^7” value is reported as 1.7 x 10^7 M^−1 s^−1 and the “kcat/KM x10^6” value is on record as 17 x10^6 M^−1 s^−1. Besides, on R47E PTP1B, the Km was 32 ± 1 µM, the kcat stood at 31 ± 1 s⁻¹, the “kcat/KM x 10^7” value was 0.097 x 10^7 M^−1 s^−1 and the WT/R47E amounted to 18. Further, on R24M PTP1B, the Km came to 3.8 ± 0.2 µM, the kcat was determined as 32 ± 1 s⁻¹, the “kcat/KM x 10^7” value is recorded as 0.84 x 10^7 M^−1 s^−1 and the WT/R24M amounted to 2.0.
Ac-AWGPLpYDEVQM-NH2: the “kcat/KM x 10^7” value at PTP1B was 1.7 x 10^7 M^−1 s^−1. On R47E PTP1B, the Km stood at 5.6 ± 0.4 µM, the kcat stood at 34 ± 2 s⁻¹, the “kcat/KM x 10^7” value is 0.61 x 10^7 M^−1 s^−1 and the WT/R47E is listed as 2.8. For the same substance, on R24M PTP1B, the Km amounted to 5 ± 0.5 µM, the kcat amounted to 36 ± 1 s⁻¹, the “kcat/KM x 10^7” value is recorded as 0.72 x 10^7 M^−1 s^−1 and the WT/R24M amounted to 2.3.
For the substance DPRGIpYDQVAG, the “kcat/KM x 10^7” value at PTP1B is given as 0.38 x 10^7 M^−1 s^−1. Besides, at R47E PTP1B, the Km amounted to 23 ± 1 µM, the kcat worked out at 35 ± 1 s⁻¹, the “kcat/KM x 10^7” value is reported as 0.15 x 10^7 M^−1 s^−1 and the WT/R47E was 2.5. Besides, at R24M PTP1B, the Km was 71 ± 1 µM, the kcat was 36 ± 1 s⁻¹, the “kcat/KM x 10^7” value is listed as 0.051 x 10^7 M^−1 s^−1 and the WT/R24M came out at 7.6.
As to EEDNAWpYAA, at PTP1B, the “kcat/KM x 10^7” value is given as 2.1 x 10^7 M^−1 s^−1 and the “kcat/KM x10^6” value is 21 x10^6 M^−1 s^−1. For the same substance, on R47E PTP1B, the Km was 9.5 ± 0.4 µM, the kcat stood at 32 ± 1 s⁻¹, the “kcat/KM x 10^7” value was 0.33 x 10^7 M^−1 s^−1 and the WT/R47E came out at 6.4. On R24M PTP1B, the Km was found to be 1.9 ± 0.1 µM, the kcat was found to be 35 ± 1 s⁻¹, the “kcat/KM x 10^7” value is reported as 1.8 x 10^7 M^−1 s^−1 and the WT/R24M is 1.2.
As to EIFDFpYAA, at SHP-1, the Km was 27 ± 4 µM, the kcat is 32 ± 2 s⁻¹ and the “kcat/KM x10^6” value was 1.2 x10^6 M^−1 s^−1. Also, on SHP-2, the Km was 54 ± 6 µM, the kcat is 26 ± 1 s⁻¹ and the “kcat/KM x10^6” value was 0.48 x10^6 M^−1 s^−1.
Regarding FDIDIpYAA, on SHP-1, the Km was 13 ± 1 µM, the kcat is 33 ± 1 s⁻¹ and the “kcat/KM x10^6” value was 2.5 x10^6 M^−1 s^−1. Also, on SHP-2, the Km was 39 ± 5 µM, the kcat was 30 ± 2 s⁻¹ and the “kcat/KM x10^6” value was 0.77 x10^6 M^−1 s^−1.
Consider FYDIDpYAA, for which, on SHP-1, the Km was 28 ± 2 µM, the catalytic constant (kcat) was 66 ± 2 s⁻¹ and the “kcat/KM x10^6” value was 2.4 x10^6 M^−1 s^−1. Further, on SHP-2, the Km was 66 ± 13 µM, the turnover number (kcat) is 50 ± 4 s⁻¹ and the “kcat/KM x10^6” value is recorded as 0.75 x10^6 M^−1 s^−1.
With WAGDDpYAA, at SHP-1, the Km was 45 ± 5 µM, the kcat was 57 ± 2 s⁻¹ and the “kcat/KM x10^6” value was 1.3 x10^6 M^−1 s^−1. On SHP-2, the Km is 68 ± 15 µM, the kcat is 36 ± 3 s⁻¹ and the “kcat/KM x10^6” value was 0.53 x10^6 M^−1 s^−1.

As usually defined, the Km is the concentration of substrate that gives half-maximal velocity. The kcat is the number of substrate molecules converted per active site and unit of time at saturation. As usually defined, the kcat/KM is the turnover number divided by the Michaelis constant.
